Calls of active or inactive are those of the source. The calls are words filed in the database; no cut-off is given here.
Experiments:
[1] = test system: Rattus norvegicus; assay: Antisecretory activity in 5-hrs pyloric ligated rat assessed as pH of gastric contents at 100 mg/kg, po administered 2 hrs prior to pyloric ligation measured after 1 hr (reference value: 1.1 no-unit); assay type: functional, Stomach
[2] = test system: Rattus norvegicus; assay: Antisecretory activity in 5-hrs pyloric ligated rat assessed as pH of gastric contents at 25 mg/kg, po administered 2 hrs prior to pyloric ligation measured after 1 hr (reference value: 1.07 +/- 0.01 no-unit); assay type: functional, Stomach
Summary of the method: (§1)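 Rats given a single po dose (12.5–100 mg/kg) 2 h before a 5-h pyloric ligation. Gastric secretion was assayed for pH, volume (mL/100 g) and total acid output ([…]), with % inhibition relative to controls. Groups had 5–15 rats, with 39 controls. Values are means ± SE from several experiments, and significance versus control was taken at p < 0.05 or 0.01.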

[3] = test system: Rattus norvegicus; assay: Antisecretory activity in 5-hrs pyloric ligated rat assessed as pH of gastric contents at 12.5 mg/kg, po administered 2 hrs prior to pyloric ligation measured after 1 hr (reference value: 1.07 +/- 0.01 no-unit); assay type: functional, Stomach; summary of the method: as §1
[4] = test system: Rattus norvegicus; assay: Antisecretory activity in 5-hrs pyloric ligated rat assessed as pH of gastric contents at 50 mg/kg, po administered 2 hrs prior to pyloric ligation measured after 1 hr (reference value: 1.07 +/- 0.01 no-unit); assay type: functional, Stomach; summary of the method: as §1
[5] = test system: Rattus norvegicus; assay: Antisecretory activity in 5-hrs pyloric ligated rat assessed as pH of gastric contents at 100 mg/kg, po administered 2 hrs prior to pyloric ligation measured after 1 hr (reference value: 1.07 to 1.1 no-unit); assay type: functional, Stomach
[6] = test system: Rattus norvegicus; assay: Antisecretory activity in 5-hrs pyloric ligated rat assessed as volume of gastric secretion at 12.5 mg/kg, po administered 2 hrs prior to pyloric ligation measured per 100 gm of tissue (reference value: 4.05 +/- 0.21 ml); assay type: functional, Stomach; summary of the method: as §1
[7] = test system: Rattus norvegicus; assay: Antisecretory activity in 5-hrs pyloric ligated rat assessed as volume of gastric secretion at 25 mg/kg, po administered 2 hrs prior to pyloric ligation measured per 100 gm of tissue (reference value: 4.05 +/- 0.21 ml); assay type: functional, Stomach; summary of the method: as §1
[8] = test system: Rattus norvegicus; assay: Antisecretory activity in 5-hrs pyloric ligated rat assessed as volume of gastric secretion at 50 mg/kg, po administered 2 hrs prior to pyloric ligation measured per 100 gm of tissue (reference value: 4.05 +/- 0.21 ml); assay type: functional, Stomach; summary of the method: as §1
[9] = test system: Rattus norvegicus; assay: Antisecretory activity in 5-hrs pyloric ligated rat assessed as volume of gastric secretion at 100 mg/kg, po administered 2 hrs prior to pyloric ligation measured per 100 gm of tissue (reference value: 4.05 +/- 0.21 ml); assay type: functional, Stomach; summary of the method: as §1
[10] = test system: Rattus norvegicus; assay: Antisecretory activity in 5-hrs pyloric ligated rat assessed as inhibition of total acid output at 12.5 mg/kg, po administered 2 hrs prior to pyloric ligation (reference value: 0%); assay type: functional; summary of the method: as §1
[11] = test system: Rattus norvegicus; assay: Antisecretory activity in 5-hrs pyloric ligated rat assessed as inhibition of total acid output at 25 mg/kg, po administered 2 hrs prior to pyloric ligation (reference value: 0%); assay type: functional; summary of the method: as §1
[12] = test system: Rattus norvegicus; assay: Antisecretory activity in 5-hrs pyloric ligated rat assessed as inhibition of total acid output at 50 mg/kg, po administered 2 hrs prior to pyloric ligation (reference value: 0%); assay type: functional; summary of the method: as §1
[13] = test system: Rattus norvegicus; assay: Antisecretory activity in 5-hrs pyloric ligated rat assessed as inhibition of total acid output at 100 mg/kg, po administered 2 hrs prior to pyloric ligation (reference value: 0%); assay type: functional; summary of the method: as §1
[14] = test system: Canis familiaris; assay: Antisecretory activity in histamine-stimulated dog assessed as pH of gastric contents at 1.6 mg/kg, po administered 18 and 2 hrs prior to histamine challenge (reference value: 1 no-unit); assay type: functional, Canis lupus familiaris, Stomach
[15] = test system: Canis familiaris; assay: Antisecretory activity in histamine-stimulated dog assessed as pH of gastric contents at 3.1 mg/kg, po administered 18 and 2 hrs prior to histamine challenge (reference value: 1 no-unit); assay type: functional, Canis lupus familiaris, Stomach
[16] = test system: Canis familiaris; assay: Antisecretory activity in histamine-stimulated dog assessed as pH of gastric contents at 6.2 mg/kg, po administered 18 and 2 hrs prior to histamine challenge (reference value: 1 no-unit); assay type: functional, Canis lupus familiaris, Stomach
[17] = test system: Canis familiaris; assay: Antisecretory activity in histamine-stimulated dog assessed as pH of gastric contents at 12.5 mg/kg, po administered 18 and 2 hrs prior to histamine challenge (reference value: 1 no-unit); assay type: functional, Canis lupus familiaris, Stomach
[18] = test system: Canis familiaris; assay: Antisecretory activity in histamine-stimulated dog assessed as pH of gastric contents at 25 mg/kg, po administered 18 and 2 hrs prior to histamine challenge (reference value: 1 no-unit); assay type: functional, Canis lupus familiaris, Stomach
[19] = test system: Canis familiaris; assay: Antisecretory activity in histamine-stimulated dog assessed as volume of gastric secretion at 1.6 mg/kg, po administered 18 and 2 hrs prior to histamine challenge measured per 15 mins (reference value: 14.7 ml); assay type: functional, Canis lupus familiaris, Stomach
[20] = test system: Canis familiaris; assay: Antisecretory activity in histamine-stimulated dog assessed as volume of gastric secretion at 3.1 mg/kg, po administered 18 and 2 hrs prior to histamine challenge measured per 15 mins (reference value: 14.7 ml); assay type: functional, Canis lupus familiaris, Stomach
[21] = test system: Canis familiaris; assay: Antisecretory activity in histamine-stimulated dog assessed as volume of gastric secretion at 6.2 mg/kg, po administered 18 and 2 hrs prior to histamine challenge measured per 15 mins (reference value: 14.7 ml); assay type: functional, Canis lupus familiaris, Stomach
[22] = test system: Canis familiaris; assay: Antisecretory activity in histamine-stimulated dog assessed as volume of gastric secretion at 12.5 mg/kg, po administered 18 and 2 hrs prior to histamine challenge measured per 15 mins (reference value: 14.7 ml); assay type: functional, Canis lupus familiaris, Stomach
[23] = test system: Canis familiaris; assay: Antisecretory activity in histamine-stimulated dog assessed as volume of gastric secretion at 25 mg/kg, po administered 18 and 2 hrs prior to histamine challenge measured per 15 mins (reference value: 14.7 ml); assay type: functional, Canis lupus familiaris, Stomach
[24] = test system: Canis familiaris; assay: Antisecretory activity in histamine-stimulated dog assessed as inhibition of total acid output at 1.6 mg/kg, po administered 18 and 2 hrs prior to histamine challenge (reference value: 0%); assay type: functional; conditions: Canis lupus familiaris
[25] = test system: Canis familiaris; assay: Antisecretory activity in histamine-stimulated dog assessed as inhibition of total acid output at 3.1 mg/kg, po administered 18 and 2 hrs prior to histamine challenge (reference value: 0%); assay type: functional; conditions: Canis lupus familiaris
[26] = test system: Canis familiaris; assay: Antisecretory activity in histamine-stimulated dog assessed as inhibition of total acid output at 6.2 mg/kg, po administered 18 and 2 hrs prior to histamine challenge (reference value: 0%); assay type: functional; conditions: Canis lupus familiaris
[27] = test system: Canis familiaris; assay: Antisecretory activity in histamine-stimulated dog assessed as inhibition of total acid output at 12.5 mg/kg, po administered 18 and 2 hrs prior to histamine challenge (reference value: 0%); assay type: functional; conditions: Canis lupus familiaris
[28] = test system: Canis familiaris; assay: Antisecretory activity in histamine-stimulated dog assessed as inhibition of total acid output at 25 mg/kg, po administered 18 and 2 hrs prior to histamine challenge (reference value: 0%); assay type: functional; conditions: Canis lupus familiaris
[29] = species: Mus musculus; assay: Anticholinergic activity in mouse assessed as induction of mydriasis; assay type: functional, organism-based
[30] = test system: Heart; assay: Anticholinergic activity in guinea pig auricle assessed as carbamylcholine-induced depression of heart rate after 5 mins; assay type: functional, tissue-based; conditions: Cavia porcellus
Summary of the method: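 Isolated guinea pig auricles in Krebs-Henseleit solution at 35 °C. Compound dissolved in Me2SO-H2O, added to the bath, and left on the tissue for 5 min. Read-out was the dose-related carbamylcholine-induced fall in spontaneous heart rate.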

[31] = test system: Trachea; assay: Anticholinergic activity in guinea pig trachea assessed as carbamylcholine-induced constriction at 10 uM; assay type: functional, tissue-based; conditions: Cavia porcellus
Summary of the method: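 Guinea pig trachea set up in the same bath system as the auricle preparation. Compound in Me2SO-H2O was added to the bath at 10^-5 M. Read-out was the dose-related response to carbamylcholine.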

[32] = target: Histamine H2 receptor (Cavia porcellus) (UniProt P47747); assay: Inhibition of histamine H2 receptor in guinea pig atria assessed as inhibition of histamine response
[33] = test system: Rattus norvegicus; assay: Antisecretory activity in po dosed 5-hrs pyloric ligated rat assessed as increase in pH of gastric secretions administered 2 hrs prior to pyloric ligation measured after 1 hr; assay type: functional, organism-based; conditions: Stomach; summary of the method: as §1
[34] = test system: Rattus norvegicus; assay: Antisecretory activity in po dosed 5-hrs pyloric ligated rat assessed as decrease in volume of gastric secretions administered 2 hrs prior to pyloric ligation; assay type: functional, organism-based; conditions: Stomach; summary of the method: as §1
[35] = test system: Rattus norvegicus; assay: Antisecretory activity in po dosed 5-hrs pyloric ligated rat assessed as decrease in total acidity of gastric secretions administered 2 hrs prior to pyloric ligation; assay type: functional, organism-based; conditions: Stomach; summary of the method: as §1
[36] = test system: Canis familiaris; assay: Antisecretory activity in po dosed histamine-stimulated dog assessed as increase in pH of gastric secretions administered 18 and 2 hrs prior to histamine challenge; assay type: functional, organism-based; conditions: Canis lupus familiaris; Stomach
[37] = test system: Canis familiaris; assay: Antisecretory activity in po dosed histamine-stimulated dog assessed as decrease in volume of gastric secretions administered 18 and 2 hrs prior to histamine challenge; assay type: functional, organism-based; conditions: Canis lupus familiaris; Stomach
[38] = test system: Canis familiaris; assay: Antisecretory activity in po dosed histamine-stimulated dog assessed as decrease in total acidity of gastric secretions administered 18 and 2 hrs prior to histamine challenge; assay type: functional, organism-based; conditions: Canis lupus familiaris; Stomach

Histamine H2 receptor (Cavia porcellus), sequence (P47747 whole entry): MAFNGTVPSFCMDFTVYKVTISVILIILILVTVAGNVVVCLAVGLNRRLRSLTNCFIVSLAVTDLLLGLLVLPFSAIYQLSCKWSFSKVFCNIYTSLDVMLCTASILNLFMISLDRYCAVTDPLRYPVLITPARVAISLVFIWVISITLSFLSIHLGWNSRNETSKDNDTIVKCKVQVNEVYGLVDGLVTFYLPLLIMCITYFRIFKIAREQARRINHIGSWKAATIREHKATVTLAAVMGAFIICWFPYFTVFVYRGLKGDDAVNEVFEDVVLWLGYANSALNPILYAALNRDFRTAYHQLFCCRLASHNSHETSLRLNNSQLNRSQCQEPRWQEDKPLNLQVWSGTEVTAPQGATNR

Work on Cc1c2c(c(C)n1-c1cccc(Cl)c1)C(C)(C(N)=O)CC2(C)C (stereo unspecified) yielded a pH [1] of 1.1.

Cc1cccc(-n2c(C)c3c(c2C)C(C)(C(N)=O)CC3(C)C)c1 (stereo unspecified) was tested, and the pH [1] was 1.2.

With Cc1c2c(c(C)n1C1CCC1)C(C)(C(N)=O)CC2(C)C (stereo unspecified) the pH [1] was 2.2.

Compound Cc1[nH]c(C)c2c1C(C)(C)CC2(C)C(N)=O (stereo unspecified) has a pH [1] of 1.4.

With Cc1ccccc1-n1c(C)c2c(c1C)C(C)(C(N)=O)CC2(C)C (stereo unspecified) the pH [1] was 1.

For CCn1c(C)c2c(c1C)C(C)(C(N)=O)CC2(C)C (stereo unspecified), the pH [1] was 4.8.

With Cc1c2c(c(C)n1C1CCCC1)C(C)(C(N)=O)CC2(C)C (stereo unspecified) the pH [1] was 1.3.

CN/C(=N\CCSCc1nc[nH]c1C)NC#N [CIMETIDINE] gave a pH [1] of 2.1.

CCCCn1c(C)c2c(c1C)C(C)(C(N)=O)CC2(C)C (stereo unspecified) gave a pH [1] of 2.5.

Work on CCCn1c(C)c2c(c1C)C(C)(C(N)=O)CC2(C)C (stereo unspecified) yielded a pH [1] of 5.3.

Cc1c2c(c(C)n1-c1ccccc1)C(C)(C(N)=O)CC2(C)C (stereo unspecified) was tested, and the pH [2] was 1.83, the pH [3] was 1.34 and the pH [4] was 3.28. The pH [5] was 6.2, the Activity [6] was 2.66 mL and the Activity [7] was 2.16 mL. The Activity [8] was 1.66 mL, the Activity [9] was 1.19 mL and the inhibition in vivo at 12.5 mg/kg [10] was 41%. It also gave an inhibition in vivo at 25 mg/kg [11] of 52%, an inhibition in vivo at 50 mg/kg [12] of 75% and an inhibition in vivo at 100 mg/kg [13] of 100%. The pH [14] was 1.2, the pH [15] was 1.8 and the pH [16] was 3.9. The pH [17] was 4.7, the pH [18] was 6.7 and the Activity [19] was 11.9 mL. For the same compound, the Activity [20] was 3.8 mL, the Activity [21] was 2 mL and the Activity [22] was 4.8 mL. For the same compound, the Activity [23] was 2.4 mL, the inhibition in vivo at 1.6 mg/kg [24] was 49% and the inhibition in vivo at 3.1 mg/kg [25] was 84%. For the same compound, the inhibition in vivo at 6.2 mg/kg [26] was 95%, the inhibition in vivo at 12.5 mg/kg [27] was 88% and the inhibition in vivo at 25 mg/kg [28] was 93%. For the same compound, the Activity [29] was “inactive”, the Activity [30] was “inactive” and the Activity [31] was “inactive”. The inhibition [32] was “Active”, the Activity [33] was “Dose-dependent effect” and the inhibition [34] was “Dose-dependent effect”. The inhibition [35] was “Dose-dependent effect”, the Activity [36] was “Dose-dependent effect” and the inhibition [37] was “Dose-dependent effect”. For the same compound, the inhibition [38] was “Dose-dependent effect”.

In the case of Cc1c2c(c(C)n1C(C)C)C(C)(C(N)=O)CC2(C)C (stereo unspecified), the pH [1] is reported as 1.8.

Compound Cc1c2c(c(C)n1-c1ccc(F)cc1)C(C)(C(N)=O)CC2(C)C (stereo unspecified) has a pH [1] of 1.4.

Work on Cc1c2c(c(C)n1-c1ccc(Cl)cc1)C(C)(C(N)=O)CC2(C)C (stereo unspecified) yielded a pH [1] of 1.2.

Cc1c2c(c(C)n1Cc1ccccc1)C(C)(C(N)=O)CC2(C)C (stereo unspecified) gave a pH [1] of 1.

Cc1c2c(c(C)n1CC1CC1)C(C)(C(N)=O)CC2(C)C (stereo unspecified) showed a pH [1] of 5.1.

With Cc1c2c(c(C)n1C)C(C)(C(N)=O)CC2(C)C (stereo unspecified) the pH [1] was 4.2.

Work on Cc1c2c(c(C)n1C1CC1)C(C)(C(N)=O)CC2(C)C (stereo unspecified) yielded a pH [1] of 3.7.

In the case of Cc1ccc(-n2c(C)c3c(c2C)C(C)(C(N)=O)CC3(C)C)cc1 (stereo unspecified), the pH [1] is reported as 1.1.

With Cc1c2c(c(C)n1-c1ccccc1Cl)C(C)(C(N)=O)CC2(C)C (stereo unspecified) the pH [1] was 1.1.

— ChEMBL document CHEMBL3244175, “Experimental antiulcer drugs. 2. 2-Substituted 2,4,5,6-tetrahydro-1,3,4,6,6-pentamethylcyclopenta[c]pyrrole-4-carboxamides” (1977)
